Data reported in ChEMBL document CHEMBL1155027, “Synthesis and proteasome inhibition of glycyrrhetinic acid derivatives” (Bioorg Med Chem, 2008).
Activity calls are given as the source filed them. The calls are words filed in the database; no cut-off is given here. Residues, ends and D or L forms follow the SMILES beside them.

Legend:
[1] = Inhibition of chymotrypsin-like activity of human 20S proteasome
[2] = Inhibition of trypsin-like activity of human 20S proteasome
Procedure, shortened: (§1)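 Purified human 20S proteasome assayed with the activator PA28 (16 µg/ml) and fluorogenic substrates: Suc-Leu-Leu-Val-Tyr-AMC for chymotrypsin-like, Bz-VGR-AMC for trypsin-like, and (Z)-LLE-bNA for caspase-like activity. Fluorescence was read at 360/460 nm across a range of inhibitor concentrations. IC50 is the concentration that halves reaction velocity (ΔRFU/min), taken from a plot of velocity against log concentration.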

[3] = Inhibition of caspase-like activity of human 20S proteasome; procedure, shortened: as §1
MT4 [4] = assay: Inhibition of chymotrypsin-like activity of 20S proteasome in human MT4 cells at 0.25 uM after 3 hrs; type: cell-based
MT4 [5] = assay: Inhibition of TNF-alpha-induced 20S proteasome degradation of IkappaBalpha in human MT4 cells at 1.6 uM after 3 hrs by Western blot analysis; type: cell-based
Procedure, shortened: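 MT4 cells pretreated with inhibitor 3 h, then TNFα 10 ng/ml for 30 min; cytosolic proteins resolved on 12% SDS-PAGE, transferred to nitrocellulose and Western blotted for IκBα, with β-actin as loading reference.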

IC50 [1] | Structure (SMILES) | also measured
1.92 µM | CC(C)C(=O)O[C@H]1CC[C@]2(C)[C@H]3C(=O)C=C4[C@@H]5C[C@@](C)(C(=O)O)CC[C@]5(C)CC[C@@]4(C)[C@]3(C)CC[C@H]2C1(C)C | 
2.08 µM | CC1(C)[C@@H](OC(=O)c2ccccc2)CC[C@]2(C)[C@H]3C(=O)C=C4[C@@H]5C[C@@](C)(C(=O)O)CC[C@]5(C)CC[C@@]4(C)[C@]3(C)CC[C@@H]12 | 
3.09 µM | CC(C)CC(NC(=O)[C@@]1(C)CC[C@]2(C)CC[C@]3(C)C(=CC(=O)[C@@H]4[C@@]5(C)CC[C@H](OC(=O)CC(C)(C)C(=O)O)C(C)(C)[C@@H]5CC[C@]43C)[C@@H]2C1)C(=O)O (stereo partly specified) | 
8.7 µM | CC(C(=O)O)C(C)C(=O)O[C@H]1CC[C@]2(C)[C@H]3C(=O)C=C4[C@@H]5C[C@@](C)(C(=O)O)CC[C@]5(C)CC[C@@]4(C)[C@]3(C)CC[C@H]2C1(C)C (stereo partly specified) | 
> 40 µM | CC(C)CC(NC(=O)[C@@]1(C)CC[C@]2(C)CC[C@]3(C)C(=CC(=O)[C@@H]4[C@@]5(C)CC[C@H](O)C(C)(C)[C@@H]5CC[C@]43C)[C@@H]2C1)C(=O)O (stereo partly specified) | 
1.39 µM | CC1(C)[C@@H](OC(=O)CCCC(=O)O)CC[C@]2(C)[C@H]3C(=O)C=C4[C@@H]5C[C@@](C)(C(=O)O)CC[C@]5(C)CC[C@@]4(C)[C@]3(C)CC[C@@H]12 | 
0.87 µM | CC(C)(CC(=O)O[C@H]1CC[C@]2(C)[C@H]3C(=O)C=C4[C@@H]5C[C@@](C)(C(=O)O)CC[C@]5(C)CC[C@@]4(C)[C@]3(C)CC[C@H]2C1(C)C)C(=O)O | 
6.86 µM | CC(C)(CC(=O)O)CC(=O)O[C@H]1CC[C@]2(C)[C@H]3C(=O)C=C4[C@@H]5C[C@@](C)(C(=O)O)CC[C@]5(C)CC[C@@]4(C)[C@]3(C)CC[C@H]2C1(C)C | 

Further lines, the compound ahead of its results:

Structure (SMILES) | IC50 [1] | also measured
CC1(C)[C@@H](OC(=O)CCCCC(=O)O)CC[C@]2(C)[C@H]3C(=O)C=C4[C@@H]5C[C@@](C)(C(=O)O)CC[C@]5(C)CC[C@@]4(C)[C@]3(C)CC[C@@H]12 | 0.29 µM | IC50 [2]: 3.32 µM; IC50 [3]: 5.02 µM
CC1(C)[C@@H](OC(=O)c2ccc(C(=O)O)cc2)CC[C@]2(C)[C@H]3C(=O)C=C4[C@@H]5C[C@@](C)(C(=O)O)CC[C@]5(C)CC[C@@]4(C)[C@]3(C)CC[C@@H]12 | 0.31 µM | 
CC1(C)[C@@H](O)CC[C@]2(C)[C@H]3C(=O)C=C4[C@@H]5C[C@@](C)(C(=O)O)CC[C@]5(C)CC[C@@]4(C)[C@]3(C)CC[C@@H]12 [ENOXOLONE] | 22.3 µM | IC50 [2]: > 40 µM; IC50 [3]: > 40 µM
CC(=O)Cc1ccc(OCC(=O)O[C@H]2CC[C@]3(C)[C@H]4C(=O)C=C5[C@@H]6C[C@@](C)(C(=O)O)CC[C@]6(C)CC[C@@]5(C)[C@]4(C)CC[C@H]3C2(C)C)cc1 | 2.27 µM | 
CC(=O)O[C@H]1CC[C@]2(C)[C@H]3C(=O)C=C4[C@@H]5C[C@@](C)(C(=O)O)CC[C@]5(C)CC[C@@]4(C)[C@]3(C)CC[C@H]2C1(C)C [ACETOXOLONE] | > 40 µM | 
COC(=O)C(CC(C)C)NC(=O)[C@@]1(C)CC[C@]2(C)CC[C@]3(C)C(=CC(=O)[C@@H]4[C@@]5(C)CC[C@H](OC(C)=O)C(C)(C)[C@@H]5CC[C@]43C)[C@@H]2C1 (stereo partly specified) | > 40 µM | 
CC(=O)N[C@@H](CSC(=O)C1([C@@H](O)C(C)C)NC(=O)[C@H](C)[C@@H]1O)C(=O)O (single isomer, unassigned) [LACTACYSTIN] |  | IC50 [2]: > 30 µM; IC50 [3]: > 30 µM
CSCC[C@@H](C=O)NC(=O)[C@H](CC(C)C)NC(=O)[C@H](CC(C)C)NC(C)=O (Ac-Leu-Leu-Met-aldehyde) | 5.25 µM | IC50 [2]: > 25 µM; IC50 [3]: 22.5 µM
CC1(C)[C@@H](OC(=O)CCC(=O)O)CC[C@]2(C)[C@H]3C(=O)C=C4[C@@H]5C[C@@](C)(C(=O)O)CC[C@]5(C)CC[C@@]4(C)[C@]3(C)CC[C@@H]12 [CARBENOXOLONE] | 2.63 µM | 
CC1(C)[C@@H](OC(=O)Cc2cccc(CC(=O)O)c2)CC[C@]2(C)[C@H]3C(=O)C=C4[C@@H]5C[C@@](C)(C(=O)O)CC[C@]5(C)CC[C@@]4(C)[C@]3(C)CC[C@@H]12 | 1.05 µM | 
CC1(C)[C@@H](OC(=O)C/C=C/CC(=O)O)CC[C@]2(C)[C@H]3C(=O)C=C4[C@@H]5C[C@@](C)(C(=O)O)CC[C@]5(C)CC[C@@]4(C)[C@]3(C)CC[C@@H]12 | 0.35 µM | IC50 [2]: 19.3 µM; IC50 [3]: 26.5 µM
CC1(C)[C@@H](OC(=O)c2cccc(C(=O)O)c2)CC[C@]2(C)[C@H]3C(=O)C=C4[C@@H]5C[C@@](C)(C(=O)O)CC[C@]5(C)CC[C@@]4(C)[C@]3(C)CC[C@@H]12 | 0.22 µM | IC50 [2]: 2.91 µM; inhibition (MT4 [4]): 50%; IC50 [3]: 3.56 µM; Activity (MT4 [5]): Active
CC1(C)[C@@H](OC(=O)COCC(=O)O)CC[C@]2(C)[C@H]3C(=O)C=C4[C@@H]5C[C@@](C)(C(=O)O)CC[C@]5(C)CC[C@@]4(C)[C@]3(C)CC[C@@H]12 | 1.93 µM | 
CCC(=O)O[C@H]1CC[C@]2(C)[C@H]3C(=O)C=C4[C@@H]5C[C@@](C)(C(=O)O)CC[C@]5(C)CC[C@@]4(C)[C@]3(C)CC[C@H]2C1(C)C | > 40 µM | 
CC1(C)[C@@H](OC(=O)Cc2ccc(CC(=O)O)cc2)CC[C@]2(C)[C@H]3C(=O)C=C4[C@@H]5C[C@@](C)(C(=O)O)CC[C@]5(C)CC[C@@]4(C)[C@]3(C)CC[C@@H]12 | 1.78 µM | 
